Our source for the MIC and MBC values is ChEMBL document CHEMBL3392996, “Non-transpeptidase binding arylthioether β-lactams active against Mycobacterium tuberculosis and Moraxella catarrhalis” (2015).

Assay [1] relates to Klebsiella pneumoniae. Kind of assay: Antimicrobial activity against extended spectrum beta-lactamase and carbapenemase producing Klebsiella pneumoniae KPC L133 incubated for 48 hrs by microdilution broth method. Format: functional, organism-based. In outline:
(§1)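 Stocks in DMSO were diluted at least 10-fold into Mueller-Hinton broth, then 2-fold serially diluted in MH from 500 to 15.6 μg/ml. Bacteria were added, with DMSO-only dilution controls, and incubated at 37 °C for 48 h. Growth was scored at 24 and 48 h. MIC was the lowest concentration with no growth. Run in quadruplicate.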

For assay [2], the system named is Moraxella catarrhalis. Description: Antimicrobial activity against Moraxella catarrhalis clinical isolates incubated for 48 hrs by microdilution broth method. It is filed as functional. In outline: as §1
Assay [3] has as its system Acinetobacter baumannii. Kind of assay: Antimicrobial activity against extended spectrum beta-lactamase and carbapenemase producing Acinetobacter baumannii L187 incubated for 48 hrs by microdilution broth method. Format: functional, organism-based. The essentials:
as §1

For assay [4], the system named is Pseudomonas aeruginosa. Description: Antimicrobial activity against Pseudomonas aeruginosa ATCC 27853 incubated for 48 hrs by microdilution broth method. Format: functional, organism-based. The essentials:
as §1

The test system of assay [5] is Escherichia coli. Kind of assay: Antimicrobial activity against Escherichia coli ATCC 25922 incubated for 48 hrs by microdilution broth method. It is filed as functional, organism-based. The essentials: as §1
Assay [6] relates to Escherichia coli. Description: Antimicrobial activity against extended spectrum beta-lactamase producing Escherichia coli MISC 262 incubated for 48 hrs by microdilution broth method. It is filed as functional, organism-based. The essentials: as §1
The test system of assay [7] is Klebsiella pneumoniae. Kind of assay: Antimicrobial activity against AmpC producing Klebsiella pneumoniae MISC 304 incubated for 48 hrs by microdilution broth method. It is filed as functional, organism-based. In outline:
as §1

In assay [8] the test system is Mycobacterium tuberculosis. Description: Antimicrobial activity against Mycobacterium tuberculosis H37Rv incubated for 48 hrs by microdilution broth method. It is filed as functional.
The subject of assay [9] is Citrobacter freundii. Description: Antimicrobial activity against extended spectrum beta-lactamase producing Citrobacter freundii Citro 314 incubated for 48 hrs by microdilution broth method. Format: functional, organism-based. In outline:
as §1

In assay [10] the test system is Escherichia coli. Kind of assay: Antimicrobial activity against broad spectrum beta-lactamase producing Escherichia coli GB 8 incubated for 48 hrs by microdilution broth method. Format: functional, organism-based. The essentials: as §1
In assay [11] the test system is Escherichia coli. Description: Antimicrobial activity against extended spectrum beta-lactamase and carbapenemase producing Escherichia coli ESBL L108 incubated for 48 hrs by microdilution broth method. Format: functional, organism-based. The essentials: as §1
The subject of assay [12] is Escherichia coli. Kind of assay: Antimicrobial activity against extended spectrum beta-lactamase and carbapenemase producing Escherichia coli ESBL L109 incubated for 48 hrs by microdilution broth method. Format: functional, organism-based. The essentials:
as §1

The test system of assay [13] is Citrobacter freundii. Description: Antimicrobial activity against AmpC producing Citrobacter freundii CITRO 21 incubated for 48 hrs by microdilution broth method. It is filed as functional, organism-based. In outline:
as §1

For assay [14], the system named is Acinetobacter baumannii. Description: Antimicrobial activity against extended spectrum beta-lactamase and carbapenemase producing Acinetobacter baumannii L186 incubated for 48 hrs by microdilution broth method. Format: functional, organism-based. In outline:
as §1

Assay [15] has as its system Moraxella catarrhalis. Kind of assay: Bactericidal activity against Moraxella catarrhalis clinical isolates incubated for 48 hrs by microdilution broth method and standard plating method. Format: functional. The essentials: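 Broth microdilution in Mueller-Hinton broth, 2-fold series from 500 to 15.6 μg/ml, with DMSO-only controls, 37 °C for 48 h. Wells showing no growth were plated (10 μL) on MH agar. MBC was the lowest concentration giving no growth on plating. Run in quadruplicate.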

The test system of assay [16] is Acinetobacter baumannii. Kind of assay: Antimicrobial activity against extended spectrum beta-lactamase and carbapenemase producing Acinetobacter baumannii L185 incubated for 48 hrs by microdilution broth method. It is filed as functional, organism-based. In outline:
as §1

In assay [17] the test system is Escherichia coli. Kind of assay: Antimicrobial activity against broad spectrum beta-lactamase producing Escherichia coli MISC 206 incubated for 48 hrs by microdilution broth method. Format: functional, organism-based. The essentials: as §1
Assay [18] concerns Staphylococcus aureus. Kind of assay: Antimicrobial activity against Staphylococcus aureus ATCC 25923 incubated for 48 hrs by microdilution broth method. Format: functional, organism-based. The essentials:
as §1

The subject of assay [19] is Enterococcus faecalis. Description: Antimicrobial activity against Enterococcus faecalis ATCC 29212 incubated for 48 hrs by microdilution broth method. Format: functional, organism-based. The essentials: as §1
For assay [20], the system named is Klebsiella pneumoniae. Description: Antimicrobial activity against AmpC producing Klebsiella pneumoniae KLEB 249 incubated for 48 hrs by microdilution broth method. Format: functional, organism-based. The essentials: as §1
Assay [21] relates to Stenotrophomonas maltophilia. Description: Antimicrobial activity against metallo beta-lactamases producing Stenotrophomonas maltophilia GM24 incubated for 48 hrs by microdilution broth method. Format: functional, organism-based. In outline: as §1
Assay [22] has as its system Klebsiella pneumoniae. Kind of assay: Antimicrobial activity against extended spectrum beta-lactamase and carbapenemase producing Klebsiella pneumoniae ESBL L174 incubated for 48 hrs by microdilution broth method. Format: functional, organism-based. The essentials:
as §1

Values after ≈ are worked out from the molar mass of the structure shown. Active and inactive are the calls of the source. The rule behind the calls is not given here.

On to `O=C1CC(Sc2cc(C(F)(F)F)cc(C(F)(F)F)c2)N1C(=O)NCc1ccccc1` (racemic), for which the MIC entry in assay [1], in assay [3], in assay [4], in assay [5], in assay [6] and in assay [7] was “inactive” in each case. In addition, the MIC entry in assay [9], in [10], in assay [11], in [12], in assay [13] and in assay [14] was “inactive” throughout. For the same molecule, the MIC result in [16], in assay [17], in assay [18], in assay [19], in assay [20] and in assay [21] was “inactive” in each case. Moreover, in assay [22], the MIC entry was “inactive”. Also, the MIC in assay [2] and in assay [8] was 6.25 µg/mL (≈ 13.9 µM) each time. In assay [15], this molecule displayed an MBC of 6.25 µg/mL (≈ 13.9 µM).

In the case of `O=C1CC(Sc2ccc(F)cc2)N1C(=O)NCc1ccccc1` (racemic), the MIC result in assay [1], in assay [3], in assay [4], in assay [5], in assay [6] and in assay [7] was “inactive” in each case. In addition, the MIC entry in assay [9], in [10], in assay [11], in [12], in [13] and in assay [14] was “inactive” throughout. Further, the MIC entry in [16], in assay [17], in assay [18], in assay [19], in [20] and in [21] was “inactive” each time. Moreover, in [22], the MIC result is “inactive”. The figures for the MIC in [2] and in [8] were 25 µg/mL (≈ 75.7 µM) and 6.25 µg/mL (≈ 18.9 µM), respectively. In assay [15], this molecule displayed an MBC of 25 µg/mL (≈ 75.7 µM).

Take `O=C1CC(Sc2ccc(F)c(F)c2)N1C(=O)NCc1ccccc1` (racemic): the MIC result in [1], in assay [3], in assay [4], in assay [5], in assay [6] and in assay [7] was “inactive” in each case. For the same molecule, the MIC entry in [9], in assay [10], in [11], in assay [12], in [13] and in assay [14] was “inactive” throughout. The MIC entry in assay [16], in assay [17], in [18], in [19], in assay [20] and in assay [21] was “inactive” each time. In [22], the MIC entry is “inactive”. Also, the MIC in assay [2] came out at 12.5 µg/mL (≈ 35.9 µM); in assay [8], 6.25 µg/mL (≈ 17.9 µM). Further, the MBC in assay [15] is 25 µg/mL (≈ 71.8 µM).

As to `O=C1CC(Sc2ccccc2F)N1C(=O)NCc1ccccc1` (racemic), the MIC result in [1], in [3], in assay [4], in assay [5], in assay [6] and in [7] was “inactive” throughout. For the same molecule, the MIC entry in assay [9], in assay [10], in assay [11], in [12], in [13] and in assay [14] was “inactive” throughout. Besides, the MIC entry in [16], in assay [17], in assay [18], in [19], in assay [20] and in [21] was “inactive” throughout. For the same molecule, the MIC entry in assay [22] is “inactive”. Further, the MIC in assay [2] came out at 25 µg/mL (≈ 75.7 µM); in assay [8], 3.13 µg/mL (≈ 9.47 µM). In assay [15], this molecule came in with an MBC of 50 µg/mL (≈ 151 µM).

`O=C1CC(Sc2ccccc2)N1C(=O)NCc1ccccc1` (racemic): the MIC entry in assay [1], in assay [3], in [4], in assay [5], in [6] and in assay [7] was “inactive” in each case. For the same molecule, the MIC result in [9], in assay [10], in assay [11], in [12], in assay [13] and in assay [14] was “inactive” throughout. For the same molecule, the MIC entry in assay [16], in [17], in assay [18], in assay [19], in assay [20] and in [21] was “inactive” throughout. Further, the MIC result in assay [22] was “inactive”. For the same molecule, the MIC in assay [2] turned out to be 12.5 µg/mL (≈ 40 µM); in [8], 6.25 µg/mL (≈ 20 µM). In [15], this molecule came in with an MBC of 12.5 µg/mL (≈ 40 µM).

Regarding `O=C1CC(Sc2ccccc2C(F)(F)F)N1` (racemic), the MIC in assay [2] is 1.5 µg/mL (≈ 6.07 µM); in [8], no less than 100 µg/mL. The MBC in [15] was found to be 1.5 µg/mL (≈ 6.07 µM).

As for `COc1cccc(SC2CC(=O)N2)c1` (racemic), the MIC was 100 µg/mL (≈ 478 µM) in assay [2] and greater than 100 µg/mL in assay [8]. The molecule further showed a minimum bactericidal concentration (MBC) in [15] greater than 200 µg/mL.

Regarding `O=C1CC(Sc2ccc(Cl)cc2Cl)N1C(=O)NCc1ccccc1` (racemic), the MIC in [2] worked out at 3.13 µg/mL (≈ 8.21 µM); in assay [8] it was 25 µg/mL (≈ 65.6 µM). In addition, in assay [15], the MBC is 6.25 µg/mL (≈ 16.4 µM).

Regarding `O=C1CC(Sc2ccc(Cl)cc2Cl)N1` (racemic), the MIC in assay [2] is 6.25 µg/mL (≈ 25.2 µM); in assay [8], 25 µg/mL (≈ 101 µM). Besides, the MBC in assay [15] was found to be 6.25 µg/mL (≈ 25.2 µM).

In the case of `COc1ccc(SC2CC(=O)N2C(=O)NCc2ccccc2)cc1OC` (racemic), the MIC was 200 µg/mL (≈ 537 µM) in [2] and 250 µg/mL (≈ 671 µM) in assay [8]. The minimal bactericidal concentration (MBC) in assay [15] was greater than 200 µg/mL.

`O=C1CC(Sc2c(F)c(F)c(F)c(F)c2F)N1` (racemic): the minimal inhibitory concentration (MIC) was 1.5 µg/mL (≈ 5.57 µM) in assay [2] and greater than 100 µg/mL in assay [8]. Also, the MBC in assay [15] was 1.5 µg/mL (≈ 5.57 µM).

As to `O=C1CC(Sc2ccc(F)cc2)N1C(=O)NC(c1ccccc1)c1ccccc1` (racemic), the MIC in assay [2] is greater than 200 µg/mL; in [8], greater than 100 µg/mL. The same molecule had an MBC in [15] greater than 200 µg/mL.

Regarding `O=C1CC(Oc2ccc(C(F)(F)F)cc2)N1` (racemic), the values for the MIC in assay [2] and in assay [8] were 200 µg/mL (≈ 865 µM) and 250 µg/mL (≈ 1080 µM), respectively. Besides, in assay [15], the MBC came out at 200 µg/mL (≈ 865 µM).

Consider `O=C1CC(Sc2ccc(F)c(F)c2)N1` (racemic), for which the MIC in assay [2] and in assay [8] was 50 µg/mL (≈ 232 µM) each time. Also, the MBC in assay [15] turned out to be 50 µg/mL (≈ 232 µM).

For the molecule `O=C1CC(Sc2cccc(F)c2)N1C(=O)NCc1ccccc1` (racemic), the MIC entry in [1], in [3], in [4], in [5], in assay [6] and in [7] was “inactive” in each case. Also, the MIC entry in [9], in assay [10], in [11], in [12], in [13] and in assay [14] was “inactive” in each case. For the same molecule, the MIC result in assay [16], in [17], in assay [18], in assay [19], in assay [20] and in assay [21] was “inactive” each time. For the same molecule, the MIC entry in [22] is “inactive”. The MIC in [2] stood at 25 µg/mL (≈ 75.7 µM). Moreover, in assay [15], the MBC was determined as 100 µg/mL (≈ 303 µM).

As for `COc1cccc(SC2CC(=O)N2C(=O)NCc2ccccc2)c1` (racemic), the MIC is 200 µg/mL (≈ 584 µM) in assay [2] and 100 µg/mL (≈ 292 µM) in assay [8]. The MBC in [15] amounted to 200 µg/mL (≈ 584 µM).

As to `O=C1CC(Sc2cccc3ccccc23)N1C(=O)NCc1ccccc1` (racemic), the MIC is 200 µg/mL (≈ 552 µM) in assay [2] and greater than 100 µg/mL in assay [8]. Moreover, the MBC in assay [15] was greater than 200 µg/mL.

For `O=C1CC(Oc2ccc(C(F)(F)F)cc2)N1C(=O)NCc1ccccc1` (racemic), the MIC in [2] was 50 µg/mL (≈ 137 µM); in [8] it was 125 µg/mL (≈ 343 µM). The same molecule yielded an MBC in [15] greater than 200 µg/mL.
